For 5 compounds, GI50 and MGM results are on record in ChEMBL document CHEMBL1133678, “Synthesis of new indeno[1,2-c]isoquinolines: cytotoxic non-camptothecin topoisomerase I inhibitors” (2000).

As usually defined, the GI50 is the concentration at which growth is held to half of that of the control.

One test has as its system UACC-62. Put plainly: Antiproliferative activity was determined for 50% growth inhibition against human melanoma UACC-62 cell line. It is filed as functional.
Settings: not given
The essentials: (§1)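 Human cancer cell lines from the roughly 55-line panel. GI50 is the concentration giving 50% growth inhibition. The test range was 10^-4 to 10^-8 M. Values outside the range were set to the minimum (10^-8 M) or the maximum (10^-4 M).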
As for `COc1cc2c(cc1OC)-c1c(c3cc(OC)c(OC)cc3c(=O)n1CCCNCCCCO)C2=O`, growth was halved (GI50) at 1.67 µM.

`COc1cc2c(cc1OC)-c1c(c3cc(OC)c(OC)cc3c(=O)n1CCCNCCCO)C2=O.Cl` displayed a GI50 of 1.87 µM.

Still in this test, the particulars now being: Homo sapiens, UACC-62.
Turning to `COc1cc2c(cc1OC)-c1c(c3cc(OC)c(OC)cc3c(=O)n1CCCBr)C2=O`, halving of growth (GI50) required 1.91 µM.

As for `COc1cc2c(cc1OC)-c1c(c3cc(OC)c(OC)cc3c(=O)n1CCCNCCCO)C2=O`, the GI50 was 1.51 µM.

As for `COc1cc2c3c(n(CCCBr)c(=O)c2cc1OC)-c1cc2c(cc1C3=O)OCO2`, the GI50 turned out to be 5.02 µM.

For a further test, the system named is SN12C. The test is described as follows: Antiproliferative activity was determined for 50% growth inhibition against human renal SN12C cell line. It is filed as functional.
Settings: not given
Put shortly:
as §1
Regarding `COc1cc2c(cc1OC)-c1c(c3cc(OC)c(OC)cc3c(=O)n1CCCNCCCCO)C2=O`, the GI50 came to 0.11 µM.

The compound `COc1cc2c(cc1OC)-c1c(c3cc(OC)c(OC)cc3c(=O)n1CCCNCCCO)C2=O.Cl` gave a GI50 of 0.23 µM.

Staying with this test, now noted: Homo sapiens, SN12C.
Consider `COc1cc2c(cc1OC)-c1c(c3cc(OC)c(OC)cc3c(=O)n1CCCBr)C2=O`, for which the GI50 was 3.15 µM.

The compound `COc1cc2c(cc1OC)-c1c(c3cc(OC)c(OC)cc3c(=O)n1CCCNCCCO)C2=O` displayed a 50% growth inhibitory concentration (GI50) of 0.15 µM.

`COc1cc2c3c(n(CCCBr)c(=O)c2cc1OC)-c1cc2c(cc1C3=O)OCO2`: the GI50 is 5.83 µM.

For the next test, the system named is Panel (Carcinoma cell lines). The test is described as follows: Mean graph midpoint for growth inhibition of all human cancer cell lines. It is filed as functional. Set-up: unit: µM.
Settings: not given
The essentials:
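Mean graph midpoint across all cell lines successfully tested in the roughly 55-line human cancer panel. Each line's GI50 is the 50% growth-inhibition concentration, tested over 10^-4 to 10^-8 M. Out-of-range values were set to 10^-8 M or 10^-4 M before averaging.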
On to `COc1cc2c(cc1OC)-c1c(c3cc(OC)c(OC)cc3c(=O)n1CCCBr)C2=O`, for which the MGM was determined as 6.91.

`COc1cc2c(cc1OC)-c1c(c3cc(OC)c(OC)cc3c(=O)n1CCCNCCCO)C2=O` came in with an MGM of 0.55.

For `COc1cc2c3c(n(CCCBr)c(=O)c2cc1OC)-c1cc2c(cc1C3=O)OCO2`, the MGM stood at 13.7.

Turning to `COc1cc2c(cc1OC)-c1c(c3cc(OC)c(OC)cc3c(=O)n1CCCNCCCCO)C2=O`, the MGM amounted to 0.85.

For the compound `COc1cc2c(cc1OC)-c1c(c3cc(OC)c(OC)cc3c(=O)n1CCCNCCCO)C2=O.Cl`, the MGM is listed as 1.14.

A further test relates to OVCAR-3. Put plainly: Antiproliferative activity was determined for 50% growth inhibition against human ovarian OVCAR-3 cell line. It is filed as functional.
Settings: not given
Put shortly:
as §1
`COc1cc2c(cc1OC)-c1c(c3cc(OC)c(OC)cc3c(=O)n1CCCNCCCCO)C2=O` displayed a GI50 of 3.52 µM.

Regarding `COc1cc2c(cc1OC)-c1c(c3cc(OC)c(OC)cc3c(=O)n1CCCNCCCO)C2=O.Cl`, the concentration for 50% growth inhibition (GI50) stood at 3.8 µM.

The test is the same for the next values; noted with them: Homo sapiens, OVCAR-3.
As to `COc1cc2c(cc1OC)-c1c(c3cc(OC)c(OC)cc3c(=O)n1CCCBr)C2=O`, the GI50 came to 60.1 µM.

In the case of `COc1cc2c(cc1OC)-c1c(c3cc(OC)c(OC)cc3c(=O)n1CCCNCCCO)C2=O`, the 50% growth inhibitory concentration (GI50) is 1.9 µM.

`COc1cc2c3c(n(CCCBr)c(=O)c2cc1OC)-c1cc2c(cc1C3=O)OCO2` returned a GI50 of 62.1 µM.

The subject of a further test is HOP-62. Put plainly: Antiproliferative activity was determined for 50% growth inhibition against human lung HOP-62 cell line.
Settings: not given
It is filed as functional. The essentials:
as §1
`COc1cc2c(cc1OC)-c1c(c3cc(OC)c(OC)cc3c(=O)n1CCCNCCCO)C2=O`: it took 0.07 µM to inhibit growth by half (GI50).

Compound `COc1cc2c(cc1OC)-c1c(c3cc(OC)c(OC)cc3c(=O)n1CCCNCCCCO)C2=O` had a GI50 of 0.14 µM.

Consider `COc1cc2c(cc1OC)-c1c(c3cc(OC)c(OC)cc3c(=O)n1CCCNCCCO)C2=O.Cl`, for which the GI50 amounted to 0.32 µM.

Still in this test, the particulars now being: Homo sapiens, HOP-62.
`COc1cc2c(cc1OC)-c1c(c3cc(OC)c(OC)cc3c(=O)n1CCCBr)C2=O`: growth was halved (GI50) at 1.87 µM.

For `COc1cc2c3c(n(CCCBr)c(=O)c2cc1OC)-c1cc2c(cc1C3=O)OCO2`, the GI50 came out at 6.22 µM.

For another test, the system named is DU-145. Put plainly: Antiproliferative activity was determined for 50% growth inhibition against human Prostate DU-145 cell line. It is filed as functional.
Settings: not given
Put shortly:
as §1
Take `COc1cc2c(cc1OC)-c1c(c3cc(OC)c(OC)cc3c(=O)n1CCCNCCCO)C2=O`: growth was halved (GI50) at 0.1 µM.

`COc1cc2c(cc1OC)-c1c(c3cc(OC)c(OC)cc3c(=O)n1CCCNCCCCO)C2=O`: the GI50 was determined as 0.1 µM.

The compound `COc1cc2c(cc1OC)-c1c(c3cc(OC)c(OC)cc3c(=O)n1CCCNCCCO)C2=O.Cl` registered a concentration for 50% growth inhibition (GI50) of 0.23 µM.

The same test, now with this note: Homo sapiens, DU-145.
`COc1cc2c(cc1OC)-c1c(c3cc(OC)c(OC)cc3c(=O)n1CCCBr)C2=O` came in with a GI50 of 1.92 µM.

Compound `COc1cc2c3c(n(CCCBr)c(=O)c2cc1OC)-c1cc2c(cc1C3=O)OCO2` yielded a GI50 of 3.2 µM.

The next test relates to HCT-116. Put plainly: Antiproliferative activity was determined for 50% growth inhibition against human colon HCT116 cell line. It is filed as functional.
Settings: not given
The essentials: as §1
`COc1cc2c(cc1OC)-c1c(c3cc(OC)c(OC)cc3c(=O)n1CCCNCCCCO)C2=O`: the GI50 turned out to be 0.71 µM.

The compound `COc1cc2c(cc1OC)-c1c(c3cc(OC)c(OC)cc3c(=O)n1CCCNCCCO)C2=O.Cl` gave a 50% growth inhibitory concentration (GI50) of 0.71 µM.

The test is the same for the next values; noted with them: Homo sapiens, HCT-116.
`COc1cc2c(cc1OC)-c1c(c3cc(OC)c(OC)cc3c(=O)n1CCCBr)C2=O`: it took 3.53 µM to inhibit growth by half (GI50).

For `COc1cc2c(cc1OC)-c1c(c3cc(OC)c(OC)cc3c(=O)n1CCCNCCCO)C2=O`, the GI50 worked out at 0.46 µM.

Compound `COc1cc2c3c(n(CCCBr)c(=O)c2cc1OC)-c1cc2c(cc1C3=O)OCO2` came in with a GI50 of 12 µM.

In the next test the test system is SF-539. Put plainly: Antiproliferative activity was determined for 50% growth inhibition against human CNS SF-539 cell line. It is filed as functional.
Settings: not given
Put shortly: as §1
For `COc1cc2c(cc1OC)-c1c(c3cc(OC)c(OC)cc3c(=O)n1CCCNCCCO)C2=O`, the GI50 turned out to be 0.08 µM.

Consider `COc1cc2c(cc1OC)-c1c(c3cc(OC)c(OC)cc3c(=O)n1CCCNCCCCO)C2=O`, for which the GI50 worked out at 0.06 µM.

As to `COc1cc2c(cc1OC)-c1c(c3cc(OC)c(OC)cc3c(=O)n1CCCNCCCO)C2=O.Cl`, growth was halved (GI50) at 0.42 µM.

Still in this test, the particulars now being: Homo sapiens, SF-539.
Take `COc1cc2c(cc1OC)-c1c(c3cc(OC)c(OC)cc3c(=O)n1CCCBr)C2=O`: halving of growth (GI50) required 2.58 µM.

Compound `COc1cc2c3c(n(CCCBr)c(=O)c2cc1OC)-c1cc2c(cc1C3=O)OCO2` yielded a concentration for 50% growth inhibition (GI50) of 4.33 µM.

The test system of a further test is MDA-MB-435. Put plainly: Antiproliferative activity was determined for 50% growth inhibition against human breast MDA-MB-435 cell line.
Settings: not given
It is filed as functional. The essentials:
as §1
In the case of `COc1cc2c(cc1OC)-c1c(c3cc(OC)c(OC)cc3c(=O)n1CCCNCCCO)C2=O`, halving of growth (GI50) required 1.09 µM.

`COc1cc2c(cc1OC)-c1c(c3cc(OC)c(OC)cc3c(=O)n1CCCNCCCCO)C2=O` gave a 50% growth inhibitory concentration (GI50) of 2.36 µM.

For the compound `COc1cc2c(cc1OC)-c1c(c3cc(OC)c(OC)cc3c(=O)n1CCCNCCCO)C2=O.Cl`, the GI50 worked out at 2.42 µM.

Still in this test, the particulars now being: Homo sapiens, MDA-MB-435.
In the case of `COc1cc2c(cc1OC)-c1c(c3cc(OC)c(OC)cc3c(=O)n1CCCBr)C2=O`, the 50% growth inhibitory concentration (GI50) is 11.7 µM.

With `COc1cc2c3c(n(CCCBr)c(=O)c2cc1OC)-c1cc2c(cc1C3=O)OCO2`, growth was halved (GI50) at 16.6 µM.
